5HT1E ag: 5-HT1E (human) receptor agonism; P28566; CHO 5-HT1E Ga15 NFAT-bla reporter, FRET; 0% DMSO wells, 100% control agonist wells; activation, % at 6 µM; 65,000 compounds, 0.69% hits;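 active = activation above a set limit, the screen-wide mean activation plus 3 SD, cut at about 8.5% in these data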;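 also: 100% = positive control agonist at 1 µM giving full maximal response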
HTR1E antagonist: blocks the human 5-HT1E serotonin receptor; 65,000 compounds, 0.99% hits; inhibition, % at 6 µM; CHO 5-HT1E Ga15 NFAT-bla reporter, FRET, antagonist;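 active = inhibition above a set limit, the mean inhibition across every tested compound plus 3 SD, cut at about 29% in these data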;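 also: signal is the 460 over 535 nm emission ratio of beta-lactamase substrate; 0% = agonist plus DMSO wells and 100% = wells without agonist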
S1P1 ag pot: activates or potentiates agonism at human S1P1 receptor; P21453; S1P1 CRE-bla cells, forskolin, beta-lactamase FRET, potentiator mode; S1P1 agonist co-added at EC20, 2 nM; 100% = saturating reference agonist, 0% = basal; activation, % at 9.5 µM; 56,000 compounds, 0.57% hits; AID 449;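 active = activation above a cutoff set at the mean activation of all tested compounds plus 3 SD, cut at about 54% in these data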;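 also: forskolin at 4 µM as EC80 and the EC20 agonist is SEW2871; 100% = SEW2871 at its EC100 plus forskolin at EC80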
Target sequence (P21453 whole entry, looked up): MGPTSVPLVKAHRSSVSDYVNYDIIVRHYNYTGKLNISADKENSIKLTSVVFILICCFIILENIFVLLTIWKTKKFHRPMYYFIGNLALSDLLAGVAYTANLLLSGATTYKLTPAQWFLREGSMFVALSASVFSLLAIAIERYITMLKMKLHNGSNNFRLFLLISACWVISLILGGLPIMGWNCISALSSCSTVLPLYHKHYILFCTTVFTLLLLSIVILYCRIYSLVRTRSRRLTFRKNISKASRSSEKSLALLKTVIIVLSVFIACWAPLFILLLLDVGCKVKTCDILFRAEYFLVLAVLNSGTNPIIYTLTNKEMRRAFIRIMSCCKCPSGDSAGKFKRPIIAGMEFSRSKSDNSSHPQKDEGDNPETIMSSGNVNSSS
5-HT1A blocker: blocks the human serotonin 5-HT1a receptor; P08908; CHO 5-HT1a Ga15 NFAT-bla reporter, antagonist mode; inhibition, % at 10 µM; 62,000 compounds, 0.68% hits; AID 612;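 active = inhibition above the mean of all tested compounds plus 3 SD, cut at about 43% in these data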;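 also: receptor stimulated by 5-CT agonist at 100 nM near EC80; beta-lactamase reporter measured by ratiometric fluorescence of a cleavable substrate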
HTR1A agonist: agonists of human 5-HT1a serotonin receptor | P08908 | 65,000 compounds, 0.56% hits | CHO 5-HT1a Ga15 NFAT-bla reporter, FRET ratio; 0% basal, 100% maximal reference agonist | activation, % at 10 µM | AID 567;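 active = activation above the screen-wide mean activation plus 3 SD, cut at about 19% in these data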;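 also: 0% = DMSO wells and 100% = 5-CT at EC100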
S1P3 ag: agonists of human S1P3 receptor | Q99500 | S1P3 NFAT-BLA reporter cells, agonism, FRET ratio; relative to 1 µM S1P, basal subtracted | activation, % at 4.5 µM | 60,000 compounds, 0.1% hits;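 active = activation above the screen-wide mean plus 3 SD, cut at about 4.5% in these data, passing the limit was not always enough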
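Benchmarks: high control 1 µM S1P / System: stable CHO line with human S1P3, Gα16, NFAT-BLA reporter / Dosing: single compound concentration, 4.5 µM final / Timing: 4 h compound at 37 °C, 2 h substrate at RT / Measured by: FRET β-lactamase substrate fluorescence, excitation 405 nm, 460/535 nm emission ratio, background-subtracted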
* marks the source's active call; other numbers are inactive results. Only some compounds are listed: those with a hit (about 2.9% of all), similar ones and a draw of the others.

Screening CCOC(=O)c1cnc2c(OC)cccc2c1N1CCN(c2ccccc2OC)CC1 returned 5HT1E ag 9.1*, HTR1E antagonist 2.0, S1P1 ag pot -21.8, 5-HT1A blocker 37.8, HTR1A agonist 2.4 and S1P3 ag -1.5.
`CCCCn1nc(NC(=O)c2cccs2)c2cc3cc(OC)ccc3nc21` gave 5HT1E ag 4.5, HTR1E antagonist 19.5, S1P1 ag pot -1.0, 5-HT1A blocker 0.5, HTR1A agonist 21.8* and S1P3 ag 1.2.
For CCOC(=O)Nc1ccc2c(c1)N(C(=O)CN1CCN(C)CC1)c1ccccc1S2 the results were 5HT1E ag 0.0, HTR1E antagonist 1.6, S1P1 ag pot 6.5, 5-HT1A blocker 15.3, HTR1A agonist 0.0 and S1P3 ag -0.7.
Screening CCN1CCn2c1nc(N1CCCCC1)nc2=O returned 5HT1E ag 9.4*, HTR1E antagonist -8.7, S1P1 ag pot -17.7, 5-HT1A blocker 7.3, HTR1A agonist 0.9 and S1P3 ag -0.7.
`c1ccc(C(Cc2nc(-c3ccccn3)no2)c2ccccc2)cc1` gave 5HT1E ag 0.3, HTR1E antagonist -15.4, S1P1 ag pot 13.6, 5-HT1A blocker -16.4, HTR1A agonist 1.4 and S1P3 ag 10.7*.
CCOC(=O)c1sc2nc(NC(=O)C3CCCCC3)sc2c1C was read as 5HT1E ag -0.6, HTR1E antagonist -7.8, S1P1 ag pot 73.5*, 5-HT1A blocker -12.4, HTR1A agonist -4.1 and S1P3 ag -1.6.
COc1ccccc1N1CCN(Cc2ccc(OC)c(OC)c2OC)CC1 was read as 5HT1E ag 31.0*, HTR1E antagonist -0.9, S1P1 ag pot -22.9, 5-HT1A blocker 61.7*, HTR1A agonist 3.8 and S1P3 ag -2.1.
Screening Cc1ccc(N=c2oc3cc(O)ccc3cc2C(N)=O)cc1 returned 5HT1E ag 21.6*, HTR1E antagonist -9.4, S1P1 ag pot -31.0, 5-HT1A blocker -167.8, HTR1A agonist 71.3* and S1P3 ag 0.1.
`O=S(=O)(NCc1ccncc1)c1ccc(Br)s1` gave 5HT1E ag 0.1, HTR1E antagonist 9.0, S1P1 ag pot 110.1*, 5-HT1A blocker 10.7, HTR1A agonist -0.5 and S1P3 ag -1.1.
Cc1sc2ncnc(Oc3ccc(-n4ccnc4)cc3)c2c1C was read as 5HT1E ag 0.4, HTR1E antagonist 3.7, S1P1 ag pot 5.2, 5-HT1A blocker 6.2, HTR1A agonist 297.9* and S1P3 ag -0.9.
Screening Nc1cccc2c1C(=O)N(c1ccccc1)C2=O returned 5HT1E ag 0.9, HTR1E antagonist 23.0, S1P1 ag pot 30.4, 5-HT1A blocker 10.1, HTR1A agonist -1.6 and S1P3 ag 0.2.
`COCCCNC(=O)CSC1=Nc2ccccc2C2=NC(CC(=O)NCc3ccccc3)C(=O)N12` (stereo unspecified) gave 5HT1E ag -0.5, HTR1E antagonist -3.5, S1P1 ag pot 2.3, 5-HT1A blocker 6.5, HTR1A agonist -1.0 and S1P3 ag 0.2.
Screening O=S(=O)(Nc1ccc2c(c1)OCCO2)c1cnc[nH]1 returned 5HT1E ag -0.1, HTR1E antagonist 1.6, S1P1 ag pot -6.4, 5-HT1A blocker -7.4, HTR1A agonist -2.9 and S1P3 ag 1.0.
Screening CCCn1nc(NC(=O)c2cccs2)c2cc3cc(OC)ccc3nc21 returned 5HT1E ag 1.9, HTR1E antagonist 18.1, S1P1 ag pot -3.9, 5-HT1A blocker -15.6, HTR1A agonist 6.3 and S1P3 ag 1.1.
For Cc1cc(C)n(-c2nc(SCC(=O)NCC3CCCO3)c3c4c(sc3n2)CCCC4)n1 (stereo unspecified) the results were 5HT1E ag -1.3, HTR1E antagonist 15.3, S1P1 ag pot -3.4, 5-HT1A blocker 23.0, HTR1A agonist -2.6 and S1P3 ag -1.6.
CN1CCN(CC(=O)Nc2nc(-c3ccccc3)cs2)CC1 was read as 5HT1E ag 0.6, HTR1E antagonist -4.1, S1P1 ag pot -7.5, HTR1A agonist -0.4 and S1P3 ag -1.1.
`O=C(c1ccco1)N1CCN(C(=O)C2CCN(S(=O)(=O)Cc3ccccc3)CC2)CC1` gave 5HT1E ag -0.7, HTR1E antagonist 2.2, S1P1 ag pot -8.7, 5-HT1A blocker -0.7, HTR1A agonist -2.3 and S1P3 ag 0.9.
For O=C(Nc1ccc2c(c1)OCO2)N1CCN(S(=O)(=O)c2ccc(Cl)cc2)CC1 the results were 5HT1E ag 14.5*, HTR1E antagonist 19.7, S1P1 ag pot -13.8, 5-HT1A blocker 8.5, HTR1A agonist -3.4 and S1P3 ag 0.6.
For COc1ccc(OC)c(NC(=O)C2CCCCC2C(=O)O)c1 (stereo unspecified) the results were 5HT1E ag 15.1*, HTR1E antagonist -4.8, S1P1 ag pot -11.5, 5-HT1A blocker -11.9, HTR1A agonist -0.4 and S1P3 ag -0.4.
C=CCn1c(Cc2cccs2)nnc1SCC(=O)c1cccc(Br)c1 was read as 5HT1E ag 0.1, HTR1E antagonist 0.1, S1P1 ag pot 23.9, 5-HT1A blocker 13.7, HTR1A agonist -1.4 and S1P3 ag -1.1.
Screening COc1cccc(-c2cc(C(F)(F)F)nc(N3CCCCC3)n2)c1 returned 5HT1E ag -0.4, HTR1E antagonist -6.2, 5-HT1A blocker -4.2 and HTR1A agonist 98.5*.
`COc1ccc(-c2nc(N3CCOCC3)nc3nn4c(C)c(CCC(=O)O)c(C)nc4c23)cc1` gave 5HT1E ag -0.2, HTR1E antagonist -3.5, S1P1 ag pot -23.1, 5-HT1A blocker -8.5, HTR1A agonist -2.6 and S1P3 ag -0.2.
For Cc1cc(NC(=O)Cc2cccs2)nn1CC(=O)NCc1ccco1 the results were 5HT1E ag 16.1*, HTR1E antagonist 7.5, S1P1 ag pot -1.7, 5-HT1A blocker 7.3, HTR1A agonist -2.5 and S1P3 ag -0.8.
`OC(COc1c(F)cc(Br)cc1F)CN1CCN(c2ccc(F)cc2)CC1` (stereo unspecified) gave 5HT1E ag 1.9, HTR1E antagonist -7.1, S1P1 ag pot -12.1, 5-HT1A blocker 62.7*, HTR1A agonist 8.6 and S1P3 ag -0.4.
Screening CC(=O)Oc1ccc2c(c1)c(C(C)=O)c(C)n2C returned 5HT1E ag 0.2, HTR1E antagonist -4.8, S1P1 ag pot 1.2, 5-HT1A blocker 7.6, HTR1A agonist -5.6 and S1P3 ag -0.8.
`CC(=O)c1ccc(N2CCN(c3ccc(C(F)(F)F)cn3)CC2)cc1` gave 5HT1E ag 0.3, HTR1E antagonist 8.1, S1P1 ag pot 88.0*, 5-HT1A blocker -16.4, HTR1A agonist -2.0 and S1P3 ag -2.2.

High-throughput results deposited in PubChem BioAssay by The Scripps Research Institute Molecular Screening Center.
